CHRM5 PAM: human M5 muscarinic receptor positive allosteric modulators, primary screen, CHO-K1 cells, Fluo-8 calcium fluorescence; activation, % at 3 µM; Muscarinic acetylcholine receptor M5 (Homo sapiens), P08912; CHO-K1 hM5, ACh EC20 PAM; 0% = ACh EC20, 100% = ACh EC100; 0.3% of 360,000 active;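 active means activation above the run cutoff, the mean activation of all test compounds plus 3 SD, cut at about 18% in these data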
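Assay system: CHO-K1 hM5 cells. Also added: acetylcholine at EC20 concentration, added after compound. Dosing: 3 µM, single dose. Times: compound preincubation 140 s before EC20 acetylcholine addition. Signal: Fluo-8 calcium fluorescence. Measure: % activation relative to EC20 and EC100 ACh responses. Repeats: singlicate, one well per test compound.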
CHRM4 PAM: human M4 muscarinic receptor positive allosteric modulators, primary screen, CHO-K1 cells, Fluo-8 calcium fluorescence; CHO-K1 hM4/Gqi5, ACh EC20; 0% = ACh EC20, 100% = maximal ACh; AID 624126, 2012; 0.4% of 360,000 active; Muscarinic acetylcholine receptor M4 (Homo sapiens), P08173; activation, % at 3 µM;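 active means activation above its plate's cutoff, the mean activation of sample wells plus 3 SD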
Target sequence (P08173 whole entry, looked up): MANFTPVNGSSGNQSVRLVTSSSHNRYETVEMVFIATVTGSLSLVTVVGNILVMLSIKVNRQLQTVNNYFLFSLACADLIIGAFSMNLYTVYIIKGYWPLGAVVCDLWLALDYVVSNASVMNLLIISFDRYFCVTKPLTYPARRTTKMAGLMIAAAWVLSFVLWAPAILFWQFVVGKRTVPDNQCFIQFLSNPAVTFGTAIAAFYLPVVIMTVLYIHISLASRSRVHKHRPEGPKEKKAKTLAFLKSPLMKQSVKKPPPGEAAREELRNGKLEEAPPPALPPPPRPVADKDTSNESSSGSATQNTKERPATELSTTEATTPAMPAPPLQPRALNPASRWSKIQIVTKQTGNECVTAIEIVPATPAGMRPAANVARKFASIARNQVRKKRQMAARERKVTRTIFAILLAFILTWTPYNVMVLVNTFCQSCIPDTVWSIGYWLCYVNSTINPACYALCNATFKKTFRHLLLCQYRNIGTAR
CHRM4 antagonist: human M4 muscarinic receptor antagonists, primary screen, CHO cells, Fluo-8 calcium fluorescence. inhibition, % at 3 µM. AID 624125, 2012. Muscarinic acetylcholine receptor M4 (Homo sapiens), P08173. CHO-hM4 cells, ACh EC80. 0.73% of 360,000 active;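 active means inhibition above its plate's cutoff, the mean inhibition of sample wells plus 3 SD, cut at about 27% in these data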
CHRM4 agonist: human M4 muscarinic receptor agonists, primary screen, CHO-K1 cells, Fluo-8 calcium fluorescence | activation, % at 3 µM | 0.14% of 360,000 active | CHO-K1 hM4/Gqi5; vehicle 0%, full acetylcholine response 100% | Muscarinic acetylcholine receptor M4 (Homo sapiens), P08173;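 active means activation above the run mean over all test wells plus 3 SD, cut at about 32% in these data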;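 further: peak over basal fluorescence ratio per well then scaled between controls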
M5 antag: human M5 muscarinic receptor antagonists, primary screen, CHO cells, Fluo-8 calcium fluorescence; 0.59% of 360,000 active; AID 624040, 2012; Muscarinic acetylcholine receptor M5 (Homo sapiens), P08912; CHO-hM5 cells, ACh EC80; inhibition, % at 3 µM;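 active means inhibition above a per-plate cutoff, the mean of that plate's test compounds plus 3 SD, cut at about 27% in these data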
CHRM5 agonist: human M5 muscarinic receptor agonists, primary screen, CHO-K1 cells, Fluo-8 calcium fluorescence; Muscarinic acetylcholine receptor M5 (Homo sapiens), P08912; CHO-K1 hM5 cells; 0% DMSO wells, 100% maximal acetylcholine response; activation, % at 3 µM; 0.19% of 360,000 active; AID 624037, 2012;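 active means activation above the run's mean over test compounds plus 3 SD, cut at about 23% in these data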;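 further: signal is peak over basal fluorescence ratio across the kinetic read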
A number is an active result; 0 = inactive. The list is not random: actives were taken first. Their share in the collection is about 1.9%.

SMILES | CHRM5 PAM | CHRM4 PAM | CHRM4 antagonist | CHRM4 agonist | M5 antag | CHRM5 agonist
CC(Oc1ccc(Cl)cc1Cl)C(=O)NNC(=O)c1ccncc1 (stereo not drawn) | 0 | 0 | 0 | 0 | 0 | 0
COc1ccc(OC)c(C2C=C(C34CC5CC(CC(C5)C3)C4)NC(=S)N2)c1 (stereo not drawn) | 0 | 0 | 43 | 0 | 0 | 0
O=C(O)c1cc2c(N3CCC(Cc4ccccc4)CC3)ncnc2s1 | 0 | 0 | 0 | 0 | 0 | 0
CCc1ccc(NC(=O)C2CCN(S(=O)(=O)c3ccc4c(c3)NC(=O)C(C)S4)CC2)cc1 (stereo not drawn) | 0 | 0 | 0 | 0 | 34 | 0
COC(=O)c1[nH]c2c(c1C)C(=O)CC(c1cccs1)C2 (stereo not drawn) | 0 | 30 | 0 | 0 | 0 | 0
Cc1c(C=O)c2ccccn2c1C(=O)c1ccccc1Cl | 0 | 0 | 55 | 0 | 0 | 0
CC(CCc1ccc(O)cc1)NC(c1ccccc1)c1ccc(Cl)cc1 (stereo not drawn) | 0 | 0 | 0 | 0 | 0 | 0
CCN(CC)C(=O)c1cccc(-c2csc(C(NC(C)=O)c3ccc(F)c(F)c3)n2)c1 (stereo not drawn) | 0 | 0 | 0 | 0 | 0 | 0
O=C(Nc1nnc(SCc2cccnc2)s1)C1CC(=O)N(c2ccc(F)cc2)C1 (stereo not drawn) | 0 | 0 | 0 | 0 | 0 | 0
Cc1ccccc1C(O)c1cccnc1 (stereo not drawn) | 0 | 0 | 0 | 0 | 0 | 0
Cc1nccn1CCc1n[nH]c(=S)n1Cc1ccccc1 | 0 | 0 | 0 | 0 | 32.6 | 0
C#CCOCCOCCOCCNc1nc(N2CCN(C(=O)CCCCCCCCCCNC(=O)[C@@H](CCC(=O)O)n3cc(CCCCCN)nn3)CC2)nc(N2CCN(C(=O)CCCCCCCCCCNC(=O)[C@H](CO)n3cc(CCCCCN)nn3)CC2)n1 | 0 | 0 | 0 | 0 | 0 | 0
Cc1cc(OC(F)F)ccc1NC(=O)Nc1ccc([N+](=O)[O-])cc1 | 0 | 0 | 0 | 0 | 27 | 0
O=C1N/C(=N\S(=O)(=O)c2ccccc2)S/C1=C\c1cc([N+](=O)[O-])ccc1O | 0 | 0 | 0 | 125 | 0 | 45
Clc1cccc(C2CCN(Cc3nc(COc4ccccc4)no3)C2)c1 (stereo not drawn) | 0 | 0 | 0 | 0 | 0 | 0
NC[C@@H]1O[C@H](C23CC4CC(CC(C4)C2)C3)Cc2c1ccc(O)c2O | 0 | 0 | 0 | 0 | 0 | 0
C/C=C(\C)C(=O)OC1[C@H](OC(C)=O)C2(CO)C(CC1(C)C)C1=CCC3C4(C)CCC(O[C@@H]5O[C@H](C(=O)O)[C@@H](O[C@@H]6O[C@H](CO)[C@@H](O)[C@H](O)[C@H]6O)[C@H](O)[C@H]5O[C@H]5O[C@H](CO)[C@@H](O)[C@H](O)[C@H]5O)[C@](C)(CO)C4CCC3(C)[C@]1(C)C[C@H]2O (stereo partly drawn) | 0 | 0 | 90.7 | 133.4 | 82.5 | 91.8
O=C(CSc1nnc(CNc2ccc(F)cc2)o1)c1ccccc1 | 0 | 23 | 0 | 0 | 0 | 0
COc1ccc(-n2c(C)nn(C)c2=O)cc1 | 0 | 0 | 0 | 0 | 0 | 0
Cc1cc(C)c2c(N)c(C(=O)NN)sc2n1 | 0 | 0 | 0 | 0 | 0 | 0
CCOC(=O)[C@]12CCCC=C1N(Cc1ccc(Cl)cc1Cl)C(=O)[C@H](CC(=O)NCc1ccccc1)C2 | 0 | 0 | 0 | 0 | 0 | 0
COC(=O)c1ccc2c(c1)C(C)(C)C(/C=C/c1ccc(O)cc1)=[N+]2C | 0 | 0 | 0 | 0 | 0 | 0
Cc1cc(C)c2c(=O)[nH]c(SCC(=O)c3ccc(C)c(C)c3)nc2n1 | 0 | 0 | 0 | 0 | 0 | 0
COc1cccc(/C=C2\Oc3cc(OCC(=O)N4CCC[C@H]4C(=O)O)ccc3C2=O)c1 | 0 | 0 | 0 | 0 | 0 | 0
COc1ccc(CNC(=O)[C@@H]2CC=C[C@@H]3CCN(Cc4ccc(Cl)c(Cl)c4)C(=O)[C@@H]32)cc1 | 0 | 0 | 0 | 0 | 0 | 0
SMILES | CHRM5 PAM | CHRM4 PAM | CHRM4 antagonist | CHRM4 agonist | M5 antag | CHRM5 agonist
Cc1ccc(C)c(NC(=O)C(NCC(C)(C)N2CCOCC2)c2ccccc2)c1 (stereo not drawn) | 0 | 0 | 76 | 0 | 0 | 0
CCCNC(=O)c1nnsc1S(=O)c1ccc(Cl)cc1 (stereo not drawn) | 0 | 0 | 43 | 0 | 0 | 0
NC(=Nc1ccccc1)Nc1ccccc1 | 0 | 0 | 60 | 124 | 0 | 41
CCOc1ccc(NS(=O)(=O)c2ccc(-c3cnc(C4CC4)o3)cc2)cc1 | 0 | 0 | 0 | 0 | 0 | 0
COC(=O)c1ccc(N/C(C)=C/C(=O)c2ccc(C)o2)cc1 | 0 | 0 | 0 | 0 | 0 | 0
Oc1cccc(NC(=S)N=Nc2c(O)[nH]c3ccc(Br)cc23)c1 | 0 | 0 | 0 | 0 | 0 | 0
O=C(NC1CCCCC1)C(c1ccc(F)cc1)N(C(=O)c1csnn1)C1CC1 (stereo not drawn) | 0 | 19.4 | 0 | 0 | 0 | 0
CCOC(=O)C1=C[C@@H](C2CCCC2)N(S(=O)(=O)c2ccc([N+](=O)[O-])cc2)[C@H]1c1ccccc1 | 0 | 0 | 38.6 | 0 | 0 | 0
COc1ccc(-c2ccc(C(=O)NCc3ccncc3)c3occc23)c(C)c1 | 0 | 0 | 0 | 0 | 32.3 | 0
O=C1CN=CN=CN1c1ccc(Cl)cc1Cl | 0 | 0 | 0 | 0 | 0 | 0
CCOC(=O)c1c(S(=O)(=O)NCC(=O)Nc2cc(C)ccc2C)c(C)n(C)c1C | 0 | 0 | 0 | 0 | 0 | 0
Cc1noc(C)c1C(=O)Nc1ccc(S(=O)(=O)N2CCCCC2)cc1 | 0 | 16 | 0 | 0 | 0 | 0
CCn1c(C)nc2cc(C(=O)OC(C(F)(F)C(F)F)C(F)(F)C(F)F)ccc21 | 0 | 0 | 0 | 0 | 39 | 0
CC1CCC(C(C)C)C(OCC[N+](C)(C)C)C1 (stereo not drawn) | 0 | 0 | 99 | 0 | 99 | 0
COC(=O)NNC(=O)C(C)Oc1ccc(Cl)cc1Cl (stereo not drawn) | 0 | 29.7 | 0 | 0 | 0 | 0
C#Cc1ccc(CN2CCC(C(=O)Nc3ccc(Oc4ccccc4)nc3)CC2)cc1 | 0 | 0 | 0 | 0 | 0 | 0
N#CCc1ccc(OCCCN2CCC(C(O)(c3ccccc3)c3ccccc3)CC2)cc1 | 0 | 0 | 59 | 0 | 71 | 0
COc1ccc(C(c2nnnn2-c2ccc3c(c2)OCCO3)N2CCN(C/C=C/c3ccccc3)CC2)cc1 (stereo not drawn) | 0 | 0 | 34.6 | 0 | 67.2 | 0
O=[N+]([O-])c1ccc(CN2CCC(Cc3ccccc3)CC2)cc1 | 0 | 0 | 0 | 0 | 0 | 0
CCC(=O)c1ccccc1OCCCN1CCC(Cc2ccccc2)CC1 | 0 | 0 | 41.8 | 0 | 0 | 0
C[N+]1(CC(O)c2ccccc2)CCCCCC1 (stereo not drawn) | 0 | 0 | 0 | 0 | 0 | 0
O=C(Nc1ccccc1)c1ccc(CN2CCC(Cc3ccccc3)CC2)cc1 | 0 | 0 | 32 | 0 | 0 | 0
CC(=O)NC(=O)NC1OC(=O)C(Cl)=C1Cl (stereo not drawn) | 0 | 17 | 0 | 0 | 0 | 0
O=C(Nc1cccc(C(=O)O)c1)/C(=C\c1ccccc1Cl)NC(=O)c1ccco1 | 0 | 21 | 0 | 0 | 0 | 0

Bioassay records as filed in PubChem BioAssay.
